From PubChem BioAssay
This is a sample that favours compounds with a hit; in the whole collection about 1.7% have one here.
LMPTP inh: LMPTP phosphatase inhibitors, primary screen, biochemical, fluorescence intensity, uHTS | Low molecular weight phosphotyrosine protein phosphatase (Homo sapiens), P24666 | recombinant LMPTP-A, OMFP fluorogenic substrate | inhibition, % at 20 µM | 360,000 compounds, 0.22% hits;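 active = compounds that cut the enzyme signal by at least half of the control window in the single-dose screen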
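Assay system: LMPTP-A phosphatase enzyme | Input: 0.625 nM enzyme | Also added: Fluorogenic phosphatase substrate OMFP at 400 µM final | Compound dosing: One test concentration per compound, 20 µM, with 3% DMSO overall | Schedule: 50 min enzyme reaction at room temperature, protected from light | Signal: Fluorescence intensity | Benchmarks: no-enzyme and uninhibited controls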
Scp-1 inhibitor: Scp-1 phosphatase inhibitors, primary screen, biochemical, colorimetric, uHTS | Carboxy-terminal domain RNA polymerase II polypeptide A small phosphatase 1 (Homo … | Recombinant Scp1, phosphopeptide, malachite green phosphate absorbance | inhibition, % at 20 µM | 340,000 compounds, 0.88% hits | AID 493091, 2011;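 active = inhibition above about 50% at 20 µM, limit read from the data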
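Test system: SCP-1 phosphatase catalytic domain, residues 76-261; measured by: colorimetric phosphate reagent with accelerator and stabiliser, absorbance at 630 nm; timing: enzyme reaction 45 min at room temperature, colour 5 min, stabilisation 30 min; also added: Phosphorylated 17-residue peptide substrate; compound dosing: one concentration, 20 µM, with 1.0% DMSO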
STEP inh: STEP phosphatase inhibitors, primary screen, biochemical, fluorescence intensity, uHTS. Tyrosine-protein phosphatase non-receptor type 5 (Homo sapiens), P54829. recombinant STEP, OMFP fluorogenic substrate. inhibition, % at 20 µM. 360,000 compounds, 0.25% hits. AID 588621, 2011;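 active = inhibition at 20 µM, scaled per plate between control wells, above about 37%, limit read from the data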
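Material: STEP (striatal-enriched tyrosine phosphatase) enzyme, cell-free; Compound dosing: 20 µM single dose in 1% DMSO; Technique: fluorescence read at 480 nm ex / 540 nm em; Times: reaction 20 min, ambient temperature; Medium: 50 mM Bis-Tris pH 6.0 with 2.5 mM DTT and 0.005% Tween 20; Also added: OMFP at 25 µM.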
SUMO1 PPI mod: modulators of SUMO1 protein-protein interactions, primary screen, biochemical, uHTS; SUMO1 binding to a labelled peptide, TR-FRET, 1 h; 360,000 compounds, 0.33% hits; Small ubiquitin-related modifier 1 (Homo sapiens), P63165; inhibition, % at 20 µM; in the data active = inhibition above about 37%
Target sequence (P63165 whole entry, looked up): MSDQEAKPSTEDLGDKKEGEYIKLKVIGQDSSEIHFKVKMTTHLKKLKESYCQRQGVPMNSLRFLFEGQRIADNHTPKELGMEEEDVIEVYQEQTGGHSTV
Casp6 inh: human caspase-6 inhibitors, primary screen, biochemical, VEID-R110 fluorescence, single point, set 2; 350,000 compounds, 0.53% hits; inhibition, % at 12.5 µM; purified caspase-6, Z-VEID-R110 cleavage fluorescence; AID 686996, 2013;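 active = mean inhibition across replicates at least about 35%, with every replicate also reaching that limit, limit read from the data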
Target sequence (P55212 24-179 limits assumed): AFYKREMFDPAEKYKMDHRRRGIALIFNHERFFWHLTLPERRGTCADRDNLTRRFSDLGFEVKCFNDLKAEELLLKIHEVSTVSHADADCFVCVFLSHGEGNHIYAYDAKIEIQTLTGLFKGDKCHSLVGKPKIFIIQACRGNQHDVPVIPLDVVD
Target sequence (P55212 194-293 limits assumed): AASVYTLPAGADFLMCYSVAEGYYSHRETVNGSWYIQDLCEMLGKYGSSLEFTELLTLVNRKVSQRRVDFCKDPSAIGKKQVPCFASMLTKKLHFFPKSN
DNMT1 inh: human DNMT1 methyltransferase inhibitors, primary screen, biochemical, molecular beacon, fluorescence, HinP1I cleavage, uHTS; DNA (cytosine-5)-methyltransferase 1 (Homo sapiens), P26358; 360,000 compounds, 0.83% hits; inhibition (reported as % activation of signal), % at 10 µM; in the data active = inhibition above about 50%
Scp-1 conf: Scp-1 phosphatase inhibitors, retest, confirmation, biochemical, colorimetric, single concentration | shares compounds with Scp-1 inhibitor | recombinant SCP-1 catalytic domain, phosphate release, malachite green absorbance | inhibition, % at 20 µM | 2,500 compounds, 61% hits | AID 540281, 2011
Scp-1 MG ctr: colorimetric readout interference by compounds, confirmation, artefact control for Scp-1 inhibitor project, biochemical, single concentration; shares compounds with Scp-1 inhibitor; Colorimetric interference counterscreen, malachite green absorbance 630 nm; apparent inhibition (interference), % at 20 µM; 2,500 tested, under 10 active; AID 540313, 2011;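 note: compounds added after enzyme reaction finished so only phosphate colour detection is probed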
Scp1 DSF: Scp-1 binding by thermal shift, confirmation, orthogonal assay for Scp-1 inhibitor project, biophysical, differential scanning fluorimetry; shares compounds with Scp-1 inhibitor; Recombinant SCP1, Sypro Orange thermal shift Tm; AID 540329, 2011; thermal shift relative to vanadate control, % at 40 µM; 1,500 compounds, 25% hits;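 active = substances whose mean melting-temperature shift, as a percentage of the reference inhibitor's shift, reaches about 5.3%, limit read from the data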
A number is an active result; - = inactive; . = no result shown.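 Rule for the calls, unless noted: active = inhibition of at least 30% at 20 µM; inactive = the rest.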

SMILES	LMPTP inh	Scp-1 inhibitor	STEP inh	SUMO1 PPI mod	Casp6 inh	DNMT1 inh	Scp-1 conf	Scp-1 MG ctr	Scp1 DSF
Cc1ccccc1S(=O)(=O)N1CCCCN2[C@H](CO)[C@H](c3ccc(-c4cccnc4)cc3)[C@H]2C1	.	.	.	.	-	.	.	.	.
C=C1CN(Cc2ccccc2)S(=O)(=O)c2ccccc21	-	95	-	-	-	-	68	-	-
CCC(NC(=O)Cn1cnc2c(=O)n(C)c(=O)n(C)c21)c1ccccc1 (stereo not given)	-	-	-	-	.	-	-	-	.
CCCN1[C@H](C(=O)NCCCN2CCOCC2)[C@@H](CO)[C@@H]2Cn3c(ccc(-c4ccncc4)c3=O)[C@@H]21	.	.	.	.	-	.	.	.	.
O=C(CNC(=O)c1ccc(Cl)cc1)N/N=C/C=C/c1ccccc1	-	84	-	-	-	-	-	-	.
CCCCn1c(CCC(=O)O)nc2c1c(=O)[nH]c(=O)n2CCC	-	-	-	-	.	-	.	.	.
O=C(NCC1CCCO1)c1cc(-c2ccccc2F)no1 (stereo not given)	-	52	-	-	-	-	-	-	.
N#C/C(=C\C=C\c1ccccc1[N+](=O)[O-])C(=O)NCc1ccccc1	-	-	-	-	-	-	.	.	.
C[N+]1(CCCCCCC(=O)/C=N/O)CCCCCC1	-	96	-	-	.	-	-	-	.
O=C(O)CSc1c2c(nc3cc(C(=O)Nc4ccc(F)c(Cl)c4)ccc13)CCCC2	-	52.0	-	-	-	-	82.8	-	-
Cc1cccn2c1nc(=S)n2C(=O)c1ccco1	-	-	-	-	.	-	.	.	.
C[C@H](CO)N1C[C@H](C)[C@@H](CN(C)C(=O)Nc2ccc3c(c2)OCO3)Oc2c(NC(=O)c3ccncc3)cccc2C1=O	-	56	-	-	-	-	-	-	.
CC1O[C@@H](OC2C(COC3OC(CO)C(O)[C@H](O)C3O)OC(OC3CC[C@]4(C)C(CC[C@@]5(C)[C@@H]4CC=C4[C@@H]6CC(C)(C)CC[C@]6(CO)C(O)C[C@]45C)C3(C)C)C(O)C2O)C(O)C(O)C1O (stereo not given in full)	-	55	-	-	-	-	-	-	.
COc1ccc(CNC(=O)Cn2cnc3c(=O)n(C)c(=O)n(C)c32)cc1	-	-	-	-	.	-	-	-	.
CCCSc1nnc(NC(=O)CSc2sc3c(O)cc(=O)[nH]c3c2C#N)s1	-	70	-	-	45	-	65	-	12
CC1=C(C(=O)Nc2ccccc2)C(c2ccccn2)n2ncnc2N1 (stereo not given)	-	-	-	-	.	-	.	.	.
O=C(NCC1CCCO1)c1ccc([N+](=O)[O-])o1 (stereo not given)	-	63	-	-	-	-	-	-	.
COc1ccc(CN(C)C(C)C(=O)Nc2ccc(S(=O)(=O)N3CCOCC3)cc2)c(OC)c1 (stereo not given)	-	-	-	-	-	-	.	.	.
Cc1cccc(C)c1NC(=O)c1cccc2c1-c1ccccc1C2=O	-	-	-	-	-	-	.	.	.
COc1ccc(S(=O)(=O)CCC(=O)N2CCN(c3cccc(Cl)c3)CC2)cc1	-	-	-	-	-	-	.	.	.
